In ChEMBL document CHEMBL4330056, “Synthesis and Cytotoxic and Antiviral Profiling of Pyrrolo- and Furo-Fused 7-Deazapurine Ribonucleosides” (J Med Chem, 2018):
Active and inactive are the calls of the source. No cut-off for these calls is given here.

Experiments:
[1] = tested on: Human orthopneumovirus; assay: Antiviral activity against Human respiratory syncytial virus A2 infected in Hep2 cells assessed as reduction in virus-induced cytopathic effect incubated for 4 days by CellTiter-Glo viability reagent based assay; format: functional, organism-based
[2] = tested on: CCRF-CEM; assay: Induction of cell cycle arrest in human CCRF-CEM cells assessed as accumulation at G2/M phase at IC50 concentration after 24 hrs by propidium iodide-staining based flow cytometry (reference value: 19.22%); format: functional
[3] = Stability in human plasma assessed as compound remaining at 3.3 umol/L after 15 mins by RF-MS analysis relative to control; format: ADME, cell-free; details: read-out: Stability
[4] = Stability in human plasma assessed as compound remaining at 3.3 umol/L after 60 mins by RF-MS analysis relative to control; format: ADME, cell-free; details: read-out: Stability
[5] = Metabolic stability in human liver microsomes assessed as compound remaining at 5 umol/L after 30 mins relative to control; format: ADME, Microsome; details: read-out: Stability
In short: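 Human microsomal fraction; percent compound remaining over time.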

[6] = tested on: Coxsackievirus B3; assay: Antiviral activity against Human coxsackie B3 Nancy infected in human HeLa cells assessed as inhibited virus-induced cytopathic effect incubated for 2 days by XTT assay; format: functional, organism-based
[7] = Antiproliferative activity against human K562-TAX cells after 3 days by MTS assay; format: functional, cell-based; details: 72 h
[8] = tested on: U2OS; assay: Antiproliferative activity against human U2OS cells after 3 days by MTS assay; format: functional, cell-based; details: 72 h
[9] = Cytotoxicity against human Hep2 cells assessed as reduction in cell viability after 3 days by CellTiter-Glo assay; format: cell-based; details: HEp-2 cells
[10] = tested on: HeLa S3; assay: Antiproliferative activity against human HeLaS3 cells after 72 hrs by XTT assay; format: functional, cell-based; details: HeLa S3, 72 h
[11] = tested on: CCRF-CEM; assay: Inhibition of mitosis in human CCRF-CEM cells assessed Ser10 H3 phosphorylation positive cells at IC50 concentration after 24 hrs by flow cytometry relative to total cell population (reference value: 1.36%); format: functional; parameters: scale not given: the % may be the effect or the level left
[12] = tested on: CCRF-CEM; assay: Induction of cell cycle arrest in human CCRF-CEM cells assessed as accumulation at S phase at 5 times IC50 concentration after 24 hrs by propidium iodide-staining based flow cytometry (reference value: 41.08%); format: functional
[13] = tested on: CCRF-CEM; assay: Induction of cell cycle arrest in human CCRF-CEM cells assessed as accumulation at G2/M phase at 5 times IC50 concentration after 24 hrs by propidium iodide-staining based flow cytometry (reference value: 19.22%); format: functional
[14] = Chemical stability of the compound assessed as compound remaining after 15 mins relative to control; format: physicochemical; details: read-out: Stability
[15] = Chemical stability of the compound assessed as compound remaining after 30 mins relative to control; format: physicochemical; details: read-out: Stability
[16] = tested on: K562; assay: Antiproliferative activity against human K562 cells after 3 days by MTS assay; format: functional, cell-based; details: K562, 72 h
[17] = molecular target: Adenosine kinase (Homo sapiens, UniProt P55263); assay: Substrate activity at recombinant human ADK assessed as compound phosphorylation at 50 uM after 20 mins in presence of [3H]-adenosine by UPLC; format: ADME
Sequence of Adenosine kinase (P55263 whole entry): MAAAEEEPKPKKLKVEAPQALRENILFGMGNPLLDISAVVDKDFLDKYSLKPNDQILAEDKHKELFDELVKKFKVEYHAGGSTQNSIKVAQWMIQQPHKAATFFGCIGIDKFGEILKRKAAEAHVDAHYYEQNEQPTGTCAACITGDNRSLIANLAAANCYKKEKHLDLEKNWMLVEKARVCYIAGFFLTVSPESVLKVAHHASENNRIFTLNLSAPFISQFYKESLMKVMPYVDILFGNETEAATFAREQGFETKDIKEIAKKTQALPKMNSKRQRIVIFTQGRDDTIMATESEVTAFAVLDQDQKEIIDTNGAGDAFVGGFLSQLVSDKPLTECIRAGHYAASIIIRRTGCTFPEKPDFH

[18] = Protein binding in human plasma; format: ADME, cell-free; details: read-out: PPB (converted)
[19] = tested on: Influenza A virus; assay: Antiviral activity against Influenza A virus (A/Mexico/4108/2009(H1N1)) infected in MDCK cells assessed as inhibited virus-induced cytopathic effect incubated for 2 days by XTT assay; format: functional, organism-based
[20] = tested on: MRC5; assay: Antiproliferative activity against human MRC5 cells after 3 days by MTS assay; details: MRC5, 72 h
[21] = tested on: CCRF-CEM; assay: Antiproliferative activity against human CCRF-CEM cells after 3 days by MTS assay; format: functional, cell-based; details: 72 h
[22] = Stability in human plasma assessed as compound remaining at 3.3 umol/L after 120 mins by RF-MS analysis relative to control; format: ADME, cell-free; details: read-out: Stability
[23] = tested on: CCRF-CEM; assay: Induction of cell cycle arrest in human CCRF-CEM cells assessed as accumulation at subG1 phase at 5 times IC50 concentration after 24 hrs by propidium iodide-staining based flow cytometry (reference value: 3.45%); format: functional
[24] = Antiproliferative activity against human CEM-DNR-bulk cells after 3 days by MTS assay; details: 72 h
[25] = tested on: Hepatitis C virus; assay: Antiviral activity against Hepatitis C virus genotype 2a infected in human Huh-luc replicon cells after 3 days by luciferase assay; format: functional, organism-based, Hepacivirus hominis; details: subtype 2a, 72 h
[26] = tested on: CCRF-CEM; assay: Inhibition of RNA synthesis in human CCRF-CEM cells assessed as RNA synthesis level at 5 times IC50 concentration after 24 hrs by BrU incorporation assay (reference value: 49.89%); format: functional; parameters: scale not given: the % may be the effect or the level left
[27] = tested on: HL-60; assay: Antiproliferative activity against human HL60 cells after 72 hrs by XTT assay; format: functional, cell-based; details: HL-60, 72 h
[28] = tested on: CCRF-CEM; assay: Induction of cell cycle arrest in human CCRF-CEM cells assessed as accumulation at S phase at IC50 concentration after 24 hrs by propidium iodide-staining based flow cytometry (reference value: 41.08%); format: functional
[29] = tested on: CCRF-CEM; assay: Induction of cell cycle arrest in human CCRF-CEM cells assessed as accumulation at subG1 phase at IC50 concentration after 24 hrs by propidium iodide-staining based flow cytometry (reference value: 3.45%); format: functional
[30] = tested on: Human alphaherpesvirus 1; assay: Antiviral activity against human herpesvirus 1 HF infected in African green monkey Vero cells assessed as inhibited virus-induced cytopathic effect incubated for 3 days by XTT assay; format: functional, organism-based
[31] = tested on: dengue virus type 2; assay: Antiviral activity against Dengue virus 2 Thailand/16681/84 infected in African green monkey Vero cells assessed as inhibition of virus replication incubated for 3 days by fluorescence microscopy; format: functional, organism-based
[32] = tested on: CCRF-CEM; assay: Inhibition of RNA synthesis in human CCRF-CEM cells assessed as RNA synthesis level at IC50 concentration after 24 hrs by BrU incorporation assay (reference value: 49.89%); format: functional; parameters: scale not given: the % may be the effect or the level left
[33] = tested on: HCT-116; assay: Antiproliferative activity against p53 gene knocked out human HCT116 cells after 3 days by MTS assay; format: functional, cell-based; details: HCT-116, 72 h
[34] = Stability in human plasma assessed as compound remaining at 3.3 umol/L after 30 mins by RF-MS analysis relative to control; format: ADME, cell-free; details: read-out: Stability
[35] = Effective permeability of the compound at 20 umol/L by PAMPA; format: ADME; details: 20 µM
[36] = tested on: HCT-116; assay: Antiproliferative activity against human HCT116 cells after 3 days by MTS assay; format: functional, cell-based; details: HCT-116, 72 h
[37] = Chemical stability of the compound assessed as compound remaining after 120 mins relative to control; format: physicochemical; details: read-out: Stability
[38] = tested on: CCRF-CEM; assay: Induction of cell cycle arrest in human CCRF-CEM cells assessed as accumulation at G0/G1 phase at IC50 concentration after 24 hrs by propidium iodide-staining based flow cytometry (reference value: 39.70%); format: functional
[39] = tested on: BJ; assay: Antiproliferative activity against human BJ cells after 3 days by MTS assay; details: 72 h
[40] = Chemical stability of the compound assessed as compound remaining after 60 mins relative to control; format: physicochemical; details: read-out: Stability
[41] = tested on: CCRF-CEM; assay: Inhibition of mitosis in human CCRF-CEM cells assessed Ser10 H3 phosphorylation positive cells at 5 times IC50 concentration after 24 hrs by flow cytometry relative to total cell population (reference value: 1.36%); format: functional; parameters: scale not given: the % may be the effect or the level left
[42] = tested on: HepG2; assay: Antiproliferative activity against human HepG2 cells after 72 hrs by XTT assay; format: functional, cell-based; details: HepG2, 72 h
[43] = tested on: A549; assay: Antiproliferative activity against human A549 cells after 3 days by MTS assay; format: functional, cell-based; details: A549, 72 h

CSc1ncnc2c1c1occc1n2[C@@H]1O[C@H](CO)[C@@H](O)[C@H]1O
Activity [1]: inactive | Activity [2]: 17.31% | remaining at 0.25 h, 3.3 µM [3]: 99% | remaining at 1 h, 3.3 µM [4]: 98% | remaining at 0.5 h, 5 µM [5]: 99% | Activity [6]: inactive | IC50 [7]: 2700 nM | IC50 [8]: 340 nM | CC50 at 72 h [9]: > 44400 nM | IC50 [10]: 2960 nM | Activity [11]: 1.26% | Activity [12]: 53.55% | Activity [13]: 13.3% | remaining at 0.25 h [14]: 99% | remaining at 0.5 h [15]: 99% | IC50 [16]: 270 nM | Activity [17]: 56% | fraction unbound [18]: 0.16 | Activity [19]: inactive | IC50 [20]: 9370 nM | IC50 [21]: 140 nM | remaining at 2 h, 3.3 µM [22]: 96% | Activity [23]: 14.06% | IC50 [24]: 5570 nM | EC50 [25]: 240 nM | Activity [26]: 6.55% | IC50 [27]: 290 nM | Activity [28]: 38.26% | Activity [29]: 6.52% | Activity [30]: inactive | Activity [31]: inactive | Activity [32]: 0.39% | IC50 [33]: 210 nM | remaining at 0.5 h, 3.3 µM [34]: 99% | log(permeability) [35]: -5.99 | IC50 [36]: 220 nM | remaining at 2 h [37]: 96% | Activity [38]: 44.43% | IC50 [39]: 490 nM | remaining at 1 h [40]: 99% | Activity [41]: 0.9% | IC50 [42]: 2010 nM | IC50 [43]: 4860 nM

Cc1ncnc2c1c1occc1n2[C@@H]1O[C@H](CO)[C@@H](O)[C@H]1O
Activity [1]: inactive | Activity [2]: 16.12% | remaining at 0.25 h, 3.3 µM [3]: 99% | remaining at 1 h, 3.3 µM [4]: 98% | remaining at 0.5 h, 5 µM [5]: 99% | Activity [6]: inactive | IC50 [7]: 6930 nM | IC50 [8]: 570 nM | CC50 at 72 h [9]: > 44400 nM | IC50 [10]: 2210 nM | Activity [11]: 1.09% | Activity [12]: 59.66% | Activity [13]: 13.52% | remaining at 0.25 h [14]: 99% | remaining at 0.5 h [15]: 99% | IC50 [16]: 410 nM | Activity [17]: 48% | fraction unbound [18]: 0.41 | Activity [19]: inactive | IC50 [20]: > 50000 nM | IC50 [21]: 240 nM | remaining at 2 h, 3.3 µM [22]: 96% | Activity [23]: 20.53% | IC50 [24]: > 50000 nM | EC50 [25]: 240 nM | Activity [26]: 0.61% | IC50 [27]: 1200 nM | Activity [28]: 39.31% | Activity [29]: 7.62% | Activity [30]: inactive | Activity [31]: inactive | Activity [32]: 21.63% | IC50 [33]: 450 nM | remaining at 0.5 h, 3.3 µM [34]: 99% | log(permeability) [35]: -6.88 | IC50 [36]: 450 nM | remaining at 2 h [37]: 96% | Activity [38]: 44.57% | IC50 [39]: 7730 nM | remaining at 1 h [40]: 99% | Activity [41]: 0.99% | IC50 [42]: 2120 nM | IC50 [43]: 3190 nM

Cc1ncnc2c1c1c(ccn1C)n2[C@@H]1O[C@H](CO)[C@@H](O)[C@H]1O
Activity [1]: inactive | Activity [2]: 17.22% | remaining at 0.25 h, 3.3 µM [3]: 98% | remaining at 1 h, 3.3 µM [4]: 81% | remaining at 0.5 h, 5 µM [5]: 98% | Activity [6]: inactive | IC50 [7]: > 50000 nM | IC50 [8]: 610 nM | CC50 at 72 h [9]: > 44400 nM | IC50 [10]: 1190 nM | Activity [11]: 1.06% | Activity [12]: 52.19% | Activity [13]: 13.14% | remaining at 0.25 h [14]: 98% | remaining at 0.5 h [15]: 97% | IC50 [16]: 400 nM | Activity [17]: 42% | fraction unbound [18]: 0.71 | Activity [19]: inactive | IC50 [20]: 50000 nM | IC50 [21]: 210 nM | remaining at 2 h, 3.3 µM [22]: 79% | Activity [23]: 10.99% | IC50 [24]: > 50000 nM | EC50 [25]: 120 nM | Activity [26]: 35.91% | IC50 [27]: 1510 nM | Activity [28]: 51.03% | Activity [29]: 5.1% | Activity [30]: inactive | Activity [31]: inactive | Activity [32]: 53.62% | IC50 [33]: 330 nM | remaining at 0.5 h, 3.3 µM [34]: 83% | log(permeability) [35]: -6.87 | IC50 [36]: 330 nM | remaining at 2 h [37]: 91% | Activity [38]: 31.75% | IC50 [39]: 3910 nM | remaining at 1 h [40]: 93% | Activity [41]: 0.9% | IC50 [42]: 1130 nM | IC50 [43]: 2080 nM
